# Screens: PubChem BioAssay, several laboratories
# VIM-2 inhibitor: blocks Pseudomonas aeruginosa VIM-2 metallo-beta-lactamase. inhibition, % at 5.6 µM. actives 0.89% (n = 290,000). purified VIM-2, nitrocefin hydrolysis, epi-absorbance fluorescence. AID 1527;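 active = inhibition above the mean of all tested compounds plus 3 SD, cutoff set per screening run, cut at about 7.5% in these data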;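 also: red hydrolysis product quenches plate fluorescence so inhibitors raise well fluorescence; 0% = enzyme with DMSO and 100% = DMSO without enzyme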
# IMP-1 inhibitor: blocks Pseudomonas aeruginosa IMP-1 metallo-beta-lactamase. actives 0.45% (n = 290,000). purified IMP-1, nitrocefin hydrolysis, epi-absorbance fluorescence. AID 1556. inhibition, % at 5.6 µM;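 active = inhibition above the mean plus 3 SD of all compounds in the same screening run, cut at about 4.5% in these data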;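 also: 0% = IMP-1 with DMSO and 100% = DMSO wells lacking enzyme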
#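 system = purified recombinant IMP-1 beta-lactamase | amount = 0.2 nM IMP-1, as dispensed | medium = HEPES buffer pH 7.1 with ZnSO4 and Brij 35 | times = 25 °C, 15 min preincubation, 25 min reaction | detection = plate fluorescence quenching by hydrolysis product, ex 480/em 530 nm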
# HTR2A ag: activates the mouse 5-HT2A serotonin receptor; P35363; CHO-K1 mHTR2A beta-arrestin complementation, luminescence; percent of 30 µM serotonin response; activation, % at 7.6 µM; actives 0.66% (n = 360,000); AID 624169;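 active = activation above a run cutoff, the mean activation of all tested compounds plus 3 SD, cut at about 14% in these data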;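 also: 0% = plate median of compound wells and 100% = 30 µM serotonin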
# dFosB activator: enhances mouse delta FosB homodimer DNA binding. P13346. purified delta FosB, TAMRA-CDK5 oligo fluorescence polarization; percent of positive-control signal above neutral wells. activation, % at 25 µM. actives 0.99% (n = 340,000). AID 493131;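 active = mean activation above about 17%, with every replicate also reaching it, limit read from the data, passing the limit was not always enough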
# Target sequence (P13346 whole entry, looked up): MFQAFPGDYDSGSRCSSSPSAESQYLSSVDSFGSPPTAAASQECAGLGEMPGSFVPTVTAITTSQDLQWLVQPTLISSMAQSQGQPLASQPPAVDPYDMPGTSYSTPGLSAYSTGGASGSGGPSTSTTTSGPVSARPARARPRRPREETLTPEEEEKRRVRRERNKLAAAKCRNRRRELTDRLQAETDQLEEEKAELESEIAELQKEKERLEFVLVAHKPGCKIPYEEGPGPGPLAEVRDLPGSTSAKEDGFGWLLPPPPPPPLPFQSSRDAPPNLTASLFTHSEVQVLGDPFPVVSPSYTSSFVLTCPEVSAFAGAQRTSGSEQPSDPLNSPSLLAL
# Starred values were filed as active, the others as inactive; ? = inconclusive; . = not tested or not shown. Only some compounds are listed: those with a hit (about 2.5% of all), similar ones and a draw of the others.
SMILES,VIM-2 inhibitor,IMP-1 inhibitor,HTR2A ag,dFosB activator
C=CCn1c2ccccc2c2nnc(SCC(=O)O)nc21,2.4,-0.6,-0.4,0.8
CCn1c2ccccc2c2nc3ccccc3nc21,9.9*,1.9,3.7,-43.1
Cc1ccc(CN2C(=O)CCC2C(=O)NCCCN2CCC(C)CC2)cc1 (stereo not drawn),-3.2,-2.1,-2.4,-3.7
CCOC(=O)N1CCc2[nH]c3ccc(C)cc3c2C1,8.8*,-2.7,3.6,-7.1
COc1ccccc1N1CCN(C(=O)c2cc3c(=O)n4cccc(C)c4nc3s2)CC1,10.3*,0.0,1.8,-4.1
OCCNc1c2ccccc2nc2ccccc12,0.0,-2.3,-2.2,19.6*
COc1ccccc1NS(=O)(=O)c1cccc(C(=O)NNC(=O)c2ccc(Cl)nc2)c1,.,.,-2.4,3.0
COc1ccc2c(c1)Cc1sc(NC(C)=O)nc1-2,2.6,10.7*,1.8,-12.7
CCC(C)NCCOc1ccccc1C (stereo not drawn),-3.1,27.7*,-3.0,-7.3
CN(C(=O)COC(=O)C1CCN(S(=O)(=O)c2c(Cl)cccc2Cl)CC1)C1CCS(=O)(=O)C1 (stereo not drawn),.,.,0.2,-10.3
CN(CC(=O)Nc1ccc(Cl)c(C(F)(F)F)c1)C(=O)/C=C/c1ccco1,-3.8,-2.7,-1.1,-13.0
COc1cc(/C=N/Nc2ncnc3sc4c(c23)CCC4)ccc1O,10.1*,-1.3,-1.7,9.4
CCOc1ccc(CC(=O)Nc2cccc(-c3ccc4nnc(C)n4n3)c2)cc1,-1.3,-3.5,-5.6,89.2*
CCNc1nc(NCC)nc(OCCOC(C)=O)n1,1.9,4.9*,6.0,0.0
CCC(C)C(NC(=O)c1ccccc1)C(=O)Nc1ccc(S(=O)(=O)Nc2cc(C)nc(C)n2)cc1 (stereo not drawn),.,.,10.1,-9.3
CC1CCCN(CCCNC(=O)c2cc3c(s2)-c2ccccc2OC3)C1 (stereo not drawn),0.5,1.2,-7.6,9.8
CCCNC(=O)c1c(O)c2cccc3c2n(c1=O)CCC3,0.6,-3.5,6.0,-4.8
Cc1cccc(-n2c(SCc3cc(=O)n4ccsc4n3)nc3ccccc32)c1,-0.6,5.0*,-4.5,-12.8
CCN(C(=O)COC(=O)/C=C/c1ccc2c(c1)OCO2)c1c(N)n(Cc2ccccc2)c(=O)[nH]c1=O,.,.,4.9,164.4*
O=C(Nc1ccccc1)c1ccc(-c2ccc(Br)cc2)o1,-0.2,1.5,1.7,-17.1
CCOc1ccc(N2C(=O)C3C4C=CC([C@H]5CC45)[C@@H]3C2=O)cc1 (stereo partly drawn),-3.5,-1.4,3.2,-5.1
CC1CCN(Cc2c(C(=O)N/N=C/c3ccccc3O)nnn2-c2nonc2N)CC1,-3.1,-1.4,4.3,20.9*
C/C(=N\NC(=O)c1c(Cl)c(C)nn1C)c1cccc(NC(=O)c2cccc(F)c2)c1,0.2,-3.2,3.8,-6.7
COc1ccccc1CNS(=O)(=O)c1cccs1,-1.0,0.2,2.6,-5.2
Cn1c2ccc(F)cc2c2nnc(SCCN3CCOCC3)nc21,7.8*,-1.7,1.5,-8.9
SMILES,VIM-2 inhibitor,IMP-1 inhibitor,HTR2A ag,dFosB activator
Cc1ccc(NC(=O)CSc2nc3ccc(Nc4nc(N5CCOCC5)nc(N5CCOCC5)n4)cc3s2)cc1,-2.8,-3.6,10.3,?
COCCN(CC(=O)Nc1cccc(C)c1C)C(=O)c1ccc(-n2cccn2)cc1,.,.,-1.7,-10.0
COc1ccc(C2=Nc3ccccc3NC(=O)C2N(Cc2ccccc2)C(=O)C2=NNC(=O)CC2)cc1 (stereo not drawn),.,.,6.6,.
COc1ccccc1CCNC(=O)C1CCN(c2nnc(C)c3c(C)n(-c4ccc(C)cc4)nc23)CC1,-4.8,-2.2,-9.1,0.6
Cc1ccc(NC(=O)CCN2C(=O)c3cccc([N+](=O)[O-])c3C2=O)c(Br)c1,-0.1,1.6,-0.3,3.9
Cc1cc(C(=O)Nc2cccnc2)on1,-4.8,-1.5,14.8*,-12.9
S=c1[nH]nc(C2CCCCC2)n1/N=C/c1cccc(Cl)c1Cl,-4.7,-3.0,1.3,-12.3
CCCCC(=O)Nc1nc(C)c(-c2csc(Nc3cc(Cl)ccc3OC)n2)s1,-1.0,7.6*,14.2,-5.6
O=C(Cn1nnc2ccccc2c1=O)N[C@@H](Cc1ccccc1)C(=O)O,-2.7,-4.5,3.5,-3.3
O=C(c1cc2ccccc2oc1=O)N(Cc1ccc2c(c1)OCO2)Cc1ccco1,-2.1,6.5*,-3.4,-14.7
COc1ccc(NC(=O)c2ccc3c(=O)n(-c4ccc(OC)cc4OC)c(=S)[nH]c3c2)c(OC)c1,-1.1,-3.9,-1.6,1.2
COc1ccc(CCNC(=O)c2cc3c(=O)n4cccc(C)c4nc3s2)cc1OC,10.1*,-0.2,5.0,-17.2
Cc1ccc2cc(CN(CCCN(C)C)C(=O)NCc3ccccc3)c(=O)[nH]c2c1C,7.8*,-1.4,-6.8,-3.4
Clc1ccc(/C=C\c2nccc3c2[nH]c2ccccc23)cc1,-4.2,-1.0,2.1,27.0*
COc1ccc2c(c1)c(/C=C/c1cc[n+](C)cc1)cn2C,9.7*,-1.1,-0.2,-1.5
CC(C)(C)N=Cc1c(O)ccc2oc3c(c12)CCCC3,4.2,19.4*,-0.2,-9.6
O=C(c1cnn2c(C(F)(F)F)cc(-c3cccs3)nc12)N1CCCC1,3.6,-2.2,0.9,-8.0
C=CCn1c(SCC(C)=O)nc2sc3c(c2c1=O)CCC3,6.2,-1.2,6.2,10.0
COC(=O)c1ccc(NC(=O)c2cccc(N3C(=O)C4C5C=CC(C6CC56)C4C3=O)c2)cc1 (stereo not drawn),-1.9,-3.4,-2.9,27.5*
O=C(C1=C[C@@H](c2csc3ccccc23)C[C@@H](OCCCCO)O1)N1CCN(Cc2ccc3c(c2)OCO3)CC1,-2.8,-2.9,35.3*,6.9
CCc1nc2c(OCc3ccc(F)c(F)c3)cccn2c1N(C)C(=O)c1ccc(OC)cc1,.,.,-3.7,.
CC1(O)CC(C)(C)C(C#N)C(=O)N1 (stereo not drawn),.,.,-1.4,3.3
CCOC(=O)c1cnc(-n2nc(C)cc2C)nc1NC,8.1*,-3.8,2.4,-6.6
O=C(C1CCCO1)N1CCN(S(=O)(=O)c2cc(C(F)(F)F)ccc2Cl)CC1 (stereo not drawn),.,.,1.7,-9.4
CCn1cc(C(=O)Nc2ncccc2O)c(=O)c2cc(F)c(N3CCN(C(=O)c4ccco4)CC3)cc21,0.9,8.0*,-2.3,-8.2
SMILES,VIM-2 inhibitor,IMP-1 inhibitor,HTR2A ag,dFosB activator
CCCCN(CC)CCNC(=O)c1cc2c(=O)[nH]c3ccccc3c2s1,7.0,-3.6,-5.7,-16.2
Cc1ccc(-c2csc(NC(=O)C[n+]3cc(-c4ccc(C)cc4)n4c3CCC4)n2)cc1,-3.0,-1.6,3.8,36.7*
O=C(Cc1ccc(Cl)cc1)N1CCN(C(=O)c2ccco2)CC1,-0.5,-2.0,-3.1,0.9
CCn1c2ccccc2c2nnc(SCC(=O)N3CC(C)OC(C)C3)nc21 (stereo not drawn),8.3*,-1.5,-6.8,-6.2
COc1cc(/C=C2/C(=O)NN(c3ccc(Cl)cc3)C2=O)cc(Br)c1O,-3.8,9.7*,-1.3,-8.9
COc1ccc(/C=N/Nc2cc(C)nc3ccccc23)cc1,7.5,-0.8,-3.5,53.0*
CN(CCOc1ccccc1)C(=O)c1cc(S(=O)(=O)N2CCOCC2)c(Cl)cc1Cl,.,.,-9.7,.
